According to ChEMBL document CHEMBL4706674 (Bioorg Med Chem Lett, 2021):

Legend:
[1] = test system: Human immunodeficiency virus 1; assay: Antiviral activity against wild type HIV-1 NL4-3 harbouring Gag AV370 mutant infected in MT-2 cells assessed as inhibition of viral replication in presence of 10% of fetal bovine serum by luciferase reporter gene based multicycle replication assay; assay type: functional, organism-based; settings: Human immunodeficiency virus 1, NL4-3, MT2
Summary of the method: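 Multiple-cycle replication assay in MT-2 cells using NL4-3-derived virus carrying a Renilla luciferase reporter (NLRepRlucP373S) as the growth marker. V370A and ΔV370 viruses are identical to WT except for that single substitution or deletion at position 370.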

[2] = test system: Human immunodeficiency virus 1; assay: Antiviral activity against wild type HIV-1 NL4-3 infected in MT-2 cells assessed as inhibition of viral replication in presence of 10% of fetal bovine serum by luciferase reporter gene based multicycle replication assay; assay type: functional, organism-based; settings: Human immunodeficiency virus 1, NL4-3, MT2
[3] = test system: Human immunodeficiency virus 1; assay: Antiviral activity against wild type HIV-1 NL4-3 harbouring Gag V370A mutant infected in MT-2 cells assessed as inhibition of viral replication in presence of 10% of fetal bovine serum by luciferase reporter gene based multicycle replication assay; assay type: functional, organism-based; settings: Human immunodeficiency virus 1, NL4-3, MT2
[4] = Cytotoxicity against human MT2 cells; assay type: cell-based
[5] = test system: Human immunodeficiency virus 1; assay: Antiviral activity against wild type HIV-1 NL4-3 infected in MT-2 cells assessed as inhibition of viral replication in presence of 40% human serum and 27 mg/ml human serum albumin by luciferase reporter gene based multicycle replication assay; assay type: functional, organism-based; settings: Human immunodeficiency virus 1, NL4-3, MT2
[6] = Metabolic stability in human liver microsomes assessed as half life; assay type: ADME, Microsome; settings: time 2 min
[7] = Metabolic stability in rat liver microsomes assessed as half life; assay type: ADME, Microsome; settings: time 2 min
[8] = Oral bioavailability in rat measured at 5 mg/kg up to 24 hrs; assay type: ADME, organism-based; settings: in vivo
Summary of the method: (§1)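 Rats dosed 5 mg/kg PO and 1 mg/kg IV; each value is the mean of 3 rats unless otherwise noted (some n = 2). Vehicle PEG 300/ethanol/Tween 80 (89:10:1 v/v), or PEG 300/ethanol/0.1 N NaOH/Tween 80 (84.5:10:5:0.5 v/v). F, tmax, Cmax and CL come from a full 24 h PK screen. AUCtotal is derived from the full 24 h run plus a 6 h PK screen.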

[9] = AUCtotal in rat at 5 mg/kg, po measured after 24 hrs; assay type: ADME, organism-based; design: route oral, dose 5 mg/kg, time 24 hrs; settings: in vivo; summary of the method: as §1
[10] = Tmax in rat at 5 mg/kg, po measured after 24 hrs; assay type: ADME, organism-based; settings: in vivo; summary of the method: as §1
[11] = Cmax in rat at 5 mg/kg, po measured after 24 hrs; assay type: ADME, organism-based; design: route oral, dose 5 mg/kg, time 24 hrs; settings: in vivo; summary of the method: as §1
[12] = Clearance in rat at 1 mg/kg, iv measured after 24 hrs; assay type: ADME, organism-based; settings: in vivo; summary of the method: as §1
[13] = Volume of distribution at steady state in rat at 1 mg/kg, iv; assay type: ADME, organism-based; settings: in vivo, read-out: Vdss
[14] = AUC (0 to 24) in rat at 5 mg/kg, po measured after 24 hrs; assay type: ADME, organism-based; design: route oral, time 24 hrs, dose 5 mg/kg; settings: in vivo
Summary of the method: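 Rats dosed orally at 5 mg/kg (IV arm 1 mg/kg). Vehicle was PEG 300/ethanol/Tween 80 (89:10:1 v/v) or PEG 300/ethanol/0.1 N NaOH/Tween 80 (84.5:10:5:0.5 v/v). Values are the mean of 3 rats unless noted (some n = 2), from a full 24 h PK run; AUC_total also drew on a 6 h PK screen.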

[15] = test system: Human immunodeficiency virus 1; assay: Antiviral activity against wild type HIV-1 NL4-3 harbouring Gag […]/V370A mutant infected in MT-2 cells assessed as inhibition of viral replication in presence of 10% of fetal bovine serum by luciferase reporter gene based multicycle replication assay; assay type: functional, organism-based; settings: Human immunodeficiency virus 1, NL4-3, MT2
[16] = test system: Human immunodeficiency virus 1; assay: Antiviral activity against wild type HIV-1 NL4-3 harbouring Gag A364V mutant infected in MT-2 cells assessed as inhibition of viral replication in presence of 10% of fetal bovine serum by luciferase reporter gene based multicycle replication assay; assay type: functional, organism-based; settings: Human immunodeficiency virus 1, NL4-3, MT2
[17] = test system: Human immunodeficiency virus 1; assay: Antiviral activity against wild type HIV-1 NL4-3 harbouring Gag AV370/T371A mutant infected in MT-2 cells assessed as inhibition of viral replication in presence of 10% of fetal bovine serum by luciferase reporter gene based multicycle replication assay; assay type: functional, organism-based; settings: Human immunodeficiency virus 1, NL4-3, MT2
[18] = AUC in rat at 5 mg/kg, po; settings: in vivo

Compound	EC50 [1]	EC50 [2]	EC50 [3]	CC50 [4]	EC50 [5]	EC50 [15]	also measured
C=C(C)[C@@H]1CC[C@]2(NCCN3CCS(=O)(=O)CC3)CC[C@]3(C)[C@H](CC[C@@H]4[C@@]5(C)CC=C(C6=CC[C@H](C(=O)O)CC6)C(C)(C)[C@@H]5CC[C@]43C)[C@@H]12	4.1 nM	1.3 nM	2 nM	4.1 µM	5 nM		
C=C(C)[C@@H]1CC[C@]2(NCCN3CCS(=O)(=O)CC3)CC[C@]3(C)[C@H](CC[C@@H]4[C@@]5(C)CC=C(C6=CC[C@@H](C(=O)O)CC6)C(C)(C)[C@@H]5CC[C@]43C)[C@@H]12	3.1 nM	0.9 nM	1.3 nM	12.2 µM	5.7 nM		half-life [6]: 58 min; half-life [7]: > 120 min; bioavailability [8]: 58%; AUC [9]: 15.8 µM·h; Tmax [10]: 2.7 h; Cmax [11]: 1100 nM; clearance [12]: 4.3 mL/min/kg; Vd [13]: 2.3 L/kg
C=C(C)[C@@H]1CC[C@]2(C(=O)O)CC[C@]3(C)[C@H](CC[C@@H]4[C@@]5(C)CC=C(C6=CC7(C6)CC(C(=O)O)(C(=O)O)C7)C(C)(C)[C@@H]5CC[C@]43C)[C@@H]12	437 nM	28.3 nM	85.4 nM	18.6 µM			
C=C(C)[C@@H]1CC[C@]2(C(=O)O)CC[C@]3(C)[C@H](CC[C@@H]4[C@@]5(C)CC=C(c6ccc(C(=O)O)cc6)C(C)(C)[C@@H]5CC[C@]43C)[C@@H]12					316 nM		half-life [6]: > 120 min; half-life [7]: > 120 min; AUC at 24 h [14]: 5.7 µM·h; Tmax [10]: 4 h; clearance [12]: 1 mL/min/kg; Vd [13]: 0.1 L/kg
C=C(C)[C@@H]1CC[C@]2(NCCN3CCS(=O)(=O)CC3)CC[C@]3(C)[C@H](CC[C@@H]4[C@@]5(C)CC=C(CCC(C)(C)CC(=O)O)C(C)(C)[C@@H]5CC[C@]43C)[C@@H]12	2.3 nM	1.3 nM		12.3 µM	6.8 nM	1.6 nM	EC50 [16]: 1290 nM
C=C(C)[C@@H]1CC[C@]2(NCCN3CCS(=O)(=O)CC3)CC[C@]3(C)[C@H](CC[C@@H]4[C@@]5(C)CC=C(C6=CCC(C(=O)O)(C(=O)O)CC6)C(C)(C)[C@@H]5CC[C@]43C)[C@@H]12	40.1 nM	99 nM	39.2 nM	13.2 µM		113 nM	
C=C(C)[C@@H]1CC[C@]2(NCCN3CCS(=O)(=O)CC3)CC[C@]3(C)[C@H](CC[C@@H]4[C@@]5(C)CC=C(c6ccc(C(=O)O)cc6)C(C)(C)[C@@H]5CC[C@]43C)[C@@H]12 [BMS-955176]	13 nM		2.7 nM		11.5 nM	148 nM	EC50 [17]: 23 nM; half-life [6]: > 120 min; half-life [7]: > 120 min; AUC [9]: 14.2 µM·h; Tmax [10]: 6 h; Cmax [11]: 1200 nM; AUC [18]: 4.1 µM·h
C=C(C)[C@@H]1CC[C@]2(NCCN3CCC(S(C)(=O)=O)CC3)CC[C@]3(C)[C@H](CC[C@@H]4[C@@]5(C)CC=C(C6=CC[C@@H](C(=O)O)CC6)C(C)(C)[C@@H]5CC[C@]43C)[C@@H]12	2.7 nM	2.7 nM		9 µM	5 nM	14.7 nM	EC50 [16]: 1800 nM
C=C(C)[C@@H]1CC[C@]2(NCCN3CCS(=O)(=O)CC3)CC[C@]3(C)[C@H](CC[C@@H]4[C@@]5(C)CC=C(CCCC(C(=O)O)C(=O)O)C(C)(C)[C@@H]5CC[C@]43C)[C@@H]12		306 nM		> 30 µM			EC50 [17]: 555 nM
C=C(C)[C@@H]1CC[C@]2(NCCN3CCS(=O)(=O)CC3)CC[C@]3(C)[C@H](CC[C@@H]4[C@@]5(C)CC=C(CCCCC(=O)O)C(C)(C)[C@@H]5CC[C@]43C)[C@@H]12		2.3 nM		10.2 µM			EC50 [17]: 118 nM
C=C(C)[C@@H]1CC[C@]2(NCCN3CCS(=O)(=O)CC3)CC[C@]3(C)[C@H](CC[C@@H]4[C@@]5(C)C=CC(=C6CC7(C6)CC(C(=O)O)(C(=O)O)C7)C(C)(C)[C@@H]5CC[C@]43C)[C@@H]12	60.8 nM	26.7 nM	53.1 nM	> 10 µM			
C=C(C)[C@@H]1CC[C@]2(C(=O)O)CC[C@]3(C)[C@H](CC[C@@H]4[C@@]5(C)CC[C@H](OC(=O)CC(C)(C)C(=O)O)C(C)(C)[C@@H]5CC[C@]43C)[C@@H]12 [BEVIRIMAT]							half-life [6]: > 120 min; half-life [7]: 29.5 min; F ([8]; 5 mg/kg, 24 h): 54%; Tmax [10]: 1.8 h
C=C(C)[C@@H]1CC[C@]2(NCCN3CCS(=O)(=O)CC3)CC[C@]3(C)[C@H](CC[C@@H]4[C@@]5(C)CC=C(CC6CCC(C(=O)O)CC6)C(C)(C)[C@@H]5CC[C@]43C)[C@@H]12 (some centres undefined)		3 nM		13.5 µM		12.4 nM	EC50 [17]: 5.6 nM; EC50 [16]: 1850 nM
C=C(C)[C@@H]1CC[C@]2(NCCN3CCS(=O)(=O)CC3)CC[C@]3(C)[C@H](CC[C@@H]4[C@@]5(C)CC=C(C6=CC7(C6)CC(C(=O)O)(C(=O)O)C7)C(C)(C)[C@@H]5CC[C@]43C)[C@@H]12	61.1 nM	13 nM	28.8 nM	> 30 µM			
C=C(C)[C@@H]1CC[C@]2(NCCN3CCC(S(C)(=O)=O)CC3)CC[C@]3(C)[C@H](CC[C@@H]4[C@@]5(C)CC=C(C6=CC[C@H](C(=O)O)CC6)C(C)(C)[C@@H]5CC[C@]43C)[C@@H]12	4.2 nM	1.4 nM		9.1 µM	6.6 nM	9.6 nM	EC50 [16]: 878 nM
C=C(C)[C@@H]1CC[C@]2(CO)CC[C@]3(C)[C@H](CC[C@@H]4[C@@]5(C)CC=C(C#CC(=O)O)C(C)(C)[C@@H]5CC[C@]43C)[C@@H]12	> 3000 nM	252 nM	> 3000 nM	> 10 µM			
C=C(C)[C@@H]1CC[C@]2(NCCN3CCC(S(C)(=O)=O)CC3)CC[C@]3(C)[C@H](CC[C@@H]4[C@@]5(C)CC=C(c6ccc(C(=O)O)cc6)C(C)(C)[C@@H]5CC[C@]43C)[C@@H]12		1.9 nM					
C=C(C)[C@@H]1CC[C@]2(NCCN3CCS(=O)(=O)CC3)CC[C@]3(C)[C@H](CC[C@@H]4[C@@]5(C)CC=C(C6=CC7(C6)CC(C(=O)O)C7)C(C)(C)[C@@H]5CC[C@]43C)[C@@H]12 (some centres undefined)	5.9 nM	1.5 nM	1.6 nM	11.9 µM	7 nM	49 nM	EC50 [16]: 980 nM; half-life [6]: 69 min; half-life [7]: > 120 min; bioavailability [8]: 32%; AUC [9]: 13.5 µM·h; Tmax [10]: 6.3 h; Cmax [11]: 900 nM; clearance [12]: 2.9 mL/min/kg; Vd [13]: 1.4 L/kg
C=C(C)[C@@H]1CC[C@]2(NCCN3CCS(=O)(=O)CC3)CC[C@]3(C)[C@H](CC[C@@H]4[C@@]5(C)CC=C(C6=CCC(C(=O)O)CC6)C(C)(C)[C@@H]5CC[C@]43C)[C@@H]12 (some centres undefined)	2.1 nM	0.6 nM	0.8 nM	9.6 µM	8.9 nM		
C=C(C)[C@@H]1CC[C@]2(NCCN3CCS(=O)(=O)CC3)CC[C@]3(C)[C@H](CC[C@@H]4[C@@]5(C)CC=C(CCCC(C)(C)C(=O)O)C(C)(C)[C@@H]5CC[C@]43C)[C@@H]12		5.3 nM		8.2 µM			EC50 [17]: 29.7 nM
